# Measurements from ChEMBL document CHEMBL1129493 (J Med Chem, 1996).
# How the values were obtained:
# Candida albicans = experiment: Minimum inhibitory concentration evaluated against Candida albicans; format: functional
# Dihydrofolate reductase [1] = target: T1, Dihydrofolate reductase (Candida albicans, UniProt P22906); experiment: Inhibition of Dihydrofolate reductase enzyme from Candida albicans
# T1 sequence (P22906 whole entry): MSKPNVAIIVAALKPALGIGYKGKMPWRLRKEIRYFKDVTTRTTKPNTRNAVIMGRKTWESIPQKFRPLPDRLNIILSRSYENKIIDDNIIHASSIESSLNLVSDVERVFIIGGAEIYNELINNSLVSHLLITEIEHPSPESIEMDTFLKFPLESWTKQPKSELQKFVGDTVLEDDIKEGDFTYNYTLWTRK
# HCT-8 = experiment: Activity was evaluated against HCT-8 tumor cells; format: functional, cell-based; settings: Homo sapiens
# Summary of the method: (§1)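 Cytotoxicity was read by MTT dye reduction for suspension cultures or sulforhodamine B for monolayer cultures. For reversal of multidrug resistance, reserpine was added as reversing agent ([…] as printed).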
# Mus musculus [2] = species on record: Mus musculus; experiment: Effect on Pneumocystis carinii pneumonia in SCID mice; format: functional
# Summary of the method: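 SCID mice (10-11/group) were dosed prophylactically once daily from day 1 postinfection, 42 doses. Test drug in D5W was given ip, then leucovorin 12 mg/kg sc 30 min later. Trimethoprim 50 mg/kg plus sulfamethoxazole 250 mg/kg was given orally, and controls received D5W ip and sc. Lung impression smears were taken 24 h after the last dose and stained by immunofluorescence. Infection was scored 0-4 semilogarithmically, reported as mean ± SEM and as infected/total mice.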
# Mus musculus [3] = species on record: Mus musculus; experiment: Number of mice infected to tat of total number of mice ([…]/[…]); format: functional, organism-based
# Dihydrofolate reductase [4] = target: T2, Dihydrofolate reductase (Homo sapiens, UniProt P00374); experiment: Inhibition of human recombinant Dihydrofolate reductase enzyme
# T2 sequence (P00374 whole entry): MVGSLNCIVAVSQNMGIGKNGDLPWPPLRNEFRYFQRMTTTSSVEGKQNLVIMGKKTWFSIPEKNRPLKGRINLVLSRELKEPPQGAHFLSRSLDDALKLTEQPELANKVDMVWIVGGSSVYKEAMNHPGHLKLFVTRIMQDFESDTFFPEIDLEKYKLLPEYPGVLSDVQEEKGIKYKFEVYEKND
# Mus musculus [5] = species on record: Mus musculus; experiment: Effect on Candida albicans nephritis and Meningitis in Immunosuppressed Mice brain; format: functional
# Summary of the method: (§2)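 Immunosuppressed CD-1 female mice (10/group) given cyclophosphamide ip, 160 and 40 mg/kg on days -4 and -1; C. albicans 5 × 10^4 cfu/mouse iv via lateral tail vein. Sc dosing of 20 or 50 mg/kg in sesame oil at 3, 7, 24, 30 h post-inoculation; sulfamethoxazole 200 mg/kg ip in D5W given 1 h before each dose. Kidney and brain cultured at 48 h; log cfu/g tissue.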
# Mus musculus [6] = species on record: Mus musculus; experiment: Effect on Candida albicans nephritis and Meningitis in Immunosuppressed Mice kidney; format: functional; summary of the method: as §2
# A549 = experiment: Cytotoxic activity evaluated against A549 tumor cells; settings: Homo sapiens
# [7] = Relative concentration of compound in brain compared to concentration in plasma (0.4 ug/mL) at the time of tissue collection from mice; relative concentration; format: ADME, organism-based; settings: mouse, read-out: Activity
# [8] = Cytotoxic activity was evaluated against Daoy tumor cells; format: functional, cell-based; settings: Homo sapiens; summary of the method: as §1
# [9] = Cytotoxic activity was evaluated against L tumor cells; format: functional, cell-based; settings: Mus musculus; summary of the method: as §1
# Mus musculus [10] = experiment: Effect on life span of mice with intracranially implanted P388 Leukemic cells; format: functional
# Summary of the method: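 CDF-1 female mice (18–20 g, 5 or 8/group); P388 leukemia, maintained by in vivo serial passage, implanted intracranially at 1 × 10^5 cells. Treatment started 24 h later; test agents suspended in 0.5% carboxymethyl cellulose plus 1% Tween 80, given sc or ip qd × 10. Read-out was percent increase in life span versus controls.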
# Mus musculus [11] = experiment: Effect on life span of mice with intraperitoneally implanted P388 Leukemic cells; format: functional
# Summary of the method: (§3)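 CDF-1 female mice (18–20 g, 5 or 8/group); P388 or P388/ADR cells implanted ip at 1 × 10^6 cells. Dosing began 24 h later; agents suspended in 0.5% carboxymethyl cellulose plus 1% Tween 80, given sc or ip qd × 10. Read-out was percent increase in life span.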
# P388 [12] = experiment: Cytotoxic activity was evaluated against P388D1 tumor cells; format: functional, cell-based; settings: Mus musculus; summary of the method: as §1
# U-87 MG = experiment: Cytotoxic activity was evaluated against U87MG tumor cells; format: functional, cell-based, U-87MG ATCC; settings: Homo sapiens; summary of the method: as §1
# KB [13] = experiment: Cytotoxic activity was evaluated against KBV-1 cells in presence of reserpine; format: functional, Homo sapiens; summary of the method: as §1
# KB [14] = experiment: Cytotoxic activity was evaluated against KBV-1 cells; format: functional, Homo sapiens; summary of the method: as §1
# MCF7 [15] = experiment: Cytotoxic activity was evaluated against MCF-7/ADR cells; format: functional, Homo sapiens; summary of the method: as §1
# MCF7 [16] = experiment: Cytotoxic activity was evaluated against MCF-7/ADR+Reserpine cells; format: functional, Homo sapiens; summary of the method: as §1
# MCF7 [17] = experiment: Cytotoxic Activity was evaluated against MCF-7 cells; format: functional, Homo sapiens; summary of the method: as §1
# KB 3-1 = experiment: Cytotoxic activity was evaluated against KB3-1 cells; format: functional, Homo sapiens; summary of the method: as §1
# Mus musculus [18] = experiment: Effect on life span of mice with intraperitoneally implanted P388/ADR Leukemic cells; format: functional; summary of the method: as §3
# P388 [19] = experiment: Cytotoxic activity was evaluated against P388D1/ADR cells; format: functional, Mus musculus; summary of the method: as §1
# P388 [20] = experiment: Cytotoxic Activity was evaluated against P388D1 cells; format: functional, Mus musculus; summary of the method: as §1
# P388 [21] = experiment: Cytotoxic activity was evaluated against P388/ADR + reserpine cells; format: functional, Mus musculus; summary of the method: as §1
structure (smiles),measurement,setting,value
CCCCc1cc2c3c(N)nc(N)nc3ccc2n1C(C)(C)C,MIC,Candida albicans,> 0.1 µg/mL
same,Ki,Dihydrofolate reductase [1],0.38 nM
same,IC50,HCT-8,52 nM
Nc1nc(=O)c2c([nH]1)NCC(CNc1ccc(C(=O)N[C@@H](CCC(=O)O)C(=O)O)cc1)N2C=O (some centres not stated) [LEUCOVORIN],Infection score,Mus musculus [2],3
same,No. of mice infected /total,Mus musculus [3],Number of mice infected to tat of total number of mice ([…]/[…])
CCC(C)(C)n1c(C)cc2c3c(N)nc(N)nc3ccc21,MIC,Candida albicans,0.025 µg/mL
same,Ki,Dihydrofolate reductase [1],0.0071 nM
same,Ki,Dihydrofolate reductase [4],0.0004 nM
same,IC50,HCT-8,2.1 nM
CCc1cc2c3c(N)nc(N)nc3ccc2n1C(C)CC (configuration not stated),MIC,Candida albicans,0.1 µg/mL
same,Ki,Dihydrofolate reductase [1],< 0.05 nM
same,Ki,Dihydrofolate reductase [4],0.0001 nM
same,IC50,HCT-8,0.82 nM
Cc1cc(NS(=O)(=O)c2ccc(N)cc2)no1 [SULFAMETHOXAZOLE],Log cfu/g of tissue,Mus musculus [5],4.7
same,Log cfu/g of tissue,Mus musculus [6],7.3
CCCc1cc2c3c(N)nc(N)nc3ccc2n1C(CC)CC,MIC,Candida albicans,> 0.1 µg/mL
same,Ki,Dihydrofolate reductase [1],< 0.11 nM
same,Ki,Dihydrofolate reductase [4],0.0004 nM
same,IC50,HCT-8,4.4 nM
Nc1nc(N)c2c(ccc3[nH]ccc32)n1,MIC,Candida albicans,0.8 µg/mL
same,Ki,Dihydrofolate reductase [1],23 nM
same,Ki,Dihydrofolate reductase [4],1 nM
same,IC50,HCT-8,1450 nM
CCn1c(C(C)C)cc2c3c(N)nc(N)nc3ccc21,MIC,Candida albicans,0.1 µg/mL
same,Ki,Dihydrofolate reductase [1],0.33 nM
same,Ki,Dihydrofolate reductase [4],< 0.002 nM
same,IC50,HCT-8,1.4 nM
CCc1cc2c3c(N)nc(N)nc3ccc2n1C(CC)CC,MIC,Candida albicans,0.1 µg/mL
same,Ki,Dihydrofolate reductase [1],< 0.06 nM
same,Ki,Dihydrofolate reductase [4],0.0002 nM
same,IC50,HCT-8,0.57 nM
CCc1cc2c3c(N)nc(N)nc3ccc2n1CC,MIC,Candida albicans,0.2 µg/mL
same,Ki,Dihydrofolate reductase [1],0.33 nM
same,Ki,Dihydrofolate reductase [4],0.01 nM
same,IC50,HCT-8,0.59 nM
CCC(CC)n1c(C(C)C)cc2c3c(N)nc(N)nc3ccc21,MIC,Candida albicans,> 0.1 µg/mL
same,Ki,Dihydrofolate reductase [1],< 0.05 nM
same,Ki,Dihydrofolate reductase [4],0.0001 nM
same,IC50,HCT-8,0.75 nM
CC(C)(C)c1cc2c(ccc3nc(N)nc(N)c32)[nH]1,MIC,Candida albicans,0.05 µg/mL
same,Ki,Dihydrofolate reductase [1],0.12 nM
same,Ki,Dihydrofolate reductase [4],< 0.002 nM
same,IC50,HCT-8,3.3 nM
CCC(CC)n1ccc2c3c(N)nc(N)nc3ccc21,IC50,A549,10 nM
same,Kp,[7],10
same,MIC,Candida albicans,0.001 µg/mL
same,IC50,[8],80 nM
same,Ki,Dihydrofolate reductase [1],0.22 nM
same,Ki,Dihydrofolate reductase [4],0.0045 nM
same,IC50,HCT-8,6 nM
same,IC50,[9],2.2 nM
same,Increase in life-span,Mus musculus [10],55%
same,Increase in life-span,Mus musculus [11],80%
same,Log cfu/g of tissue,Mus musculus [6],6
same,IC50,P388 [12],4.5 nM
same,IC50,U-87 MG,8 nM
COc1cccc2c1C(=O)c1c(O)c3c(c(O)c1C2=O)C[C@@](O)(C(=O)CO)C[C@@H]3O[C@H]1C[C@H](N)[C@H](O)[C@H](C)O1 [DOXORUBICIN],Relative IC50,KB [13],1.6
same,Relative IC50,KB [14],61
same,Relative IC50,MCF7 [15],200
same,Relative IC50,MCF7 [16],1.5
same,Relative IC50,MCF7 [17],1
same,Relative IC50,KB 3-1,1
same,Increase in life-span,Mus musculus [11],130%
same,Increase in life-span,Mus musculus [18],30%
same,Relative IC50,P388 [19],28 nM
same,Relative IC50,P388 [20],1
same,Relative IC50,P388 [21],3.7 nM
